Converted amounts (≈) assume the structure as drawn. The source made the active and inactive calls. No cut-off for these calls is given here.
Columns and labels:
Mus musculus [1] = assay: Toxicity in Swiss mouse assessed as weight loss at 50 mg/kg, po bid for 2.5 days; format: organism-based; set-up: dose 50 mg/kg, route oral; conditions: in vivo, 60 h
Outline: (§1)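 Acute toxicity by stepwise cumulative oral dosing in two mice per compound: 25 and/or 50 mg/kg twice daily for 2.5 days to […]; animals observed for 1 week after the last dose for adverse effects and weight loss.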

Mus musculus [2] = assay: Toxicity in Swiss mouse assessed as weight loss at 25 mg/kg, po bid for 2.5 days; format: organism-based; set-up: dose 25 mg/kg, route oral; conditions: in vivo, 60 h; outline: as §1
Mus musculus [3] = assay: Toxicity in Swiss mouse at 20 mg/kg, po; conditions: in vivo
Trypanosoma cruzi [4] = assay: (§2) Antitrypanosomal activity against Trypanosoma cruzi Tulahuen 6 infected in Swiss mouse at 20 mg/kg, po qd administered on day 8 post-infection for 20 days followed by 10 days non-treatment period followed by three cycles of immunosuppression measured on day 58 post-infection by PCR analysis; format: functional, organism-based; set-up: dose 20 mg/kg
Trypanosoma cruzi [5] = assay: Antitrypanosomal activity against Trypanosoma cruzi Tulahuen 6 infected in Swiss mouse assessed as mouse survival at 20 mg/kg, po qd administered on day 8 post-infection measured on same day by microscopic analysis; format: functional, organism-based; set-up: dose 20 mg/kg
Mus musculus [6] = assay: Oral bioavailability in Swiss mouse at 20 mg/kg by LC/MS analysis; format: ADME, organism-based; conditions: in vivo
[7] = Half life in Swiss mouse at 20 mg/kg, po by LC/MS analysis; format: ADME, organism-based; set-up: dose 20 mg/kg, route oral; conditions: in vivo
[8] = Volume of distribution at steady state in Swiss mouse at 2 mg/kg, iv and 20 mg/kg, po by LC/MS analysis; format: ADME, organism-based; conditions: in vivo, read-out: Vdss
[9] = Half life in Swiss mouse at 2 mg/kg, iv by LC/MS analysis; format: ADME, organism-based; set-up: dose 2 mg/kg, route intravenous; conditions: in vivo
[10] = Plasma clearance in Swiss mouse at 2 mg/kg, iv and 20 mg/kg, po by LC/MS analysis; format: ADME, organism-based
Trypanosoma cruzi [11] = assay: Antitrypanosomal activity against Trypanosoma cruzi Tulahuen 6 infected in Swiss mouse assessed as reduction in blood parasitemia at 20 mg/kg, po qd administered on day 8 post-infection for 10 days by microscopic analysis; format: functional, organism-based; set-up: dose 20 mg/kg
Outline: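 Infected Swiss mice dosed orally at 20 mg/kg once daily for up to 10 days starting day 8 pi; blood parasitemia followed by microscopy throughout dosing, scored as cleared or not during the dosing period.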

[12] = Kinetic aqueous solubility of the compound in phosphate buffer at pH 6.5 by nephelometric analysis
[13] = Kinetic aqueous solubility of the compound in phosphate buffer at pH 2 by nephelometric analysis; conditions: phosphate buffer
[14] = Partition coefficient, log D of the compound at pH 7.4 by chromatographic method; conditions: octanol/water
Trypanosoma cruzi [15] = assay: Antitrypanosomal activity against Trypanosoma cruzi Tulahuen 6 amastigotes infected in rat L6 cells after 96 hrs by colorimetric method; format: functional, organism-based; conditions: Tulahuen 6, L6, 96 h
Trypanosoma cruzi [16] = assay: Antitrypanosomal activity against Trypanosoma cruzi Tulahuen 6 infected in Swiss mouse assessed as mouse survival at 10 mg/kg, po qd administered on day 8 post-infection for 20 days measured on day 28 post-infection by microscopic analysis; format: functional, organism-based; set-up: dose 10 mg/kg
Outline: (§3)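 Outbred female Swiss mice (~8 weeks) infected with mouse-passaged Tulahuen TcVI trypomastigotes; oral dosing once daily for 20 days from day 8 post-infection, suspension in 0.5% HPMC, 0.4% Tween 80, 0.5% benzyl alcohol, 5% DMSO in water; blood parasitemia by microscopy (LOD 20 000 parasites/mL); mice with recurring parasitemia euthanized; survival counted per starting group; 10-day untreated period days 28–37.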

Trypanosoma cruzi [17] = assay: Antitrypanosomal activity against Trypanosoma cruzi Tulahuen 6 infected in Swiss mouse assessed as mouse survival at 20 mg/kg, po qd administered on day 8 post-infection for 20 days followed by 10 days non-treatment measured on day 37 post-infection by microscopic analysis; format: functional, organism-based; set-up: dose 20 mg/kg; outline: as §3
Trypanosoma cruzi [18] = assay: as §2, with “mouse assessed as mouse survival” for “mouse”, “at 100” for “at 20”, “by microscopic” for “by PCR”; format: functional, organism-based; set-up: dose 100 mg/kg
Trypanosoma cruzi [19] = assay: Antitrypanosomal activity against Trypanosoma cruzi Tulahuen 6 infected in Swiss mouse assessed as mouse survival at 100 mg/kg, po qd administered on day 8 post-infection measured on same day by microscopic analysis; format: functional, organism-based; set-up: dose 100 mg/kg
Trypanosoma cruzi [20] = assay: Antitrypanosomal activity against Trypanosoma cruzi Tulahuen 6 infected in Swiss mouse at 5 mg/kg, po qd administered on day 8 post-infection for 20 days followed by 10 days non-treatment period followed by three cycles of immunosuppression measured on day 58 post-infection by PCR analysis; format: functional, organism-based; set-up: dose 5 mg/kg
Trypanosoma cruzi [21] = assay: Antitrypanosomal activity against Trypanosoma cruzi Tulahuen 6 infected in Swiss mouse assessed as mouse survival at 10 mg/kg, po qd administered on day 8 post-infection for 20 days followed by 10 days non-treatment measured on day 37 post-infection by microscopic analysis; format: functional, organism-based; set-up: dose 10 mg/kg
Trypanosoma cruzi [22] = assay: Antitrypanosomal activity against Trypanosoma cruzi Tulahuen 6 infected in Swiss mouse assessed as mouse survival at 5 mg/kg, po qd administered on day 8 post-infection for 20 days followed by 10 days non-treatment measured on day 37 post-infection by microscopic analysis; format: functional, organism-based; set-up: dose 5 mg/kg
Trypanosoma cruzi [23] = assay: Antitrypanosomal activity against Trypanosoma cruzi Tulahuen 6 infected in Swiss mouse assessed as mouse survival at 5 mg/kg, po qd administered on day 8 post-infection for 20 days measured on day 28 post-infection by microscopic analysis; format: functional, organism-based; set-up: dose 5 mg/kg
Trypanosoma cruzi [24] = assay: Antitrypanosomal activity against Trypanosoma cruzi Tulahuen 6 infected in Swiss mouse assessed as mouse survival at 10 mg/kg, po qd administered on day 8 post-infection measured on same day by microscopic analysis; format: functional, organism-based; set-up: dose 10 mg/kg
Trypanosoma cruzi [25] = assay: Antitrypanosomal activity against Trypanosoma cruzi Tulahuen 6 infected in Swiss mouse assessed as mouse survival at 5 mg/kg, po qd administered on day 8 post-infection measured on same day by microscopic analysis; format: functional, organism-based; set-up: dose 5 mg/kg
Cytochrome P450 3A4 = Cytochrome P450 3A4 (Homo sapiens, UniProt P08684); assay: Inhibition of CYP3A4 in human liver microsomes assessed as 6beta-hydroxylation of testosterone
Trypanosoma cruzi [26] = assay: Antitrypanosomal activity against Trypanosoma cruzi Tulahuen 6 infected in Swiss mouse assessed as mouse survival at 20 mg/kg, po qd administered on day 8 post-infection for 20 days measured on day 28 post-infection by microscopic analysis; format: functional, organism-based; set-up: dose 20 mg/kg
[27] = Plasma concentration in Swiss mouse at 20 mg/kg, po after 24 hrs by LC/MS analysis
[28] = Plasma concentration in Swiss mouse at 20 mg/kg, po after 0.5 hrs by LC/MS analysis

Chain of Cytochrome P450 3A4 (P08684 whole entry): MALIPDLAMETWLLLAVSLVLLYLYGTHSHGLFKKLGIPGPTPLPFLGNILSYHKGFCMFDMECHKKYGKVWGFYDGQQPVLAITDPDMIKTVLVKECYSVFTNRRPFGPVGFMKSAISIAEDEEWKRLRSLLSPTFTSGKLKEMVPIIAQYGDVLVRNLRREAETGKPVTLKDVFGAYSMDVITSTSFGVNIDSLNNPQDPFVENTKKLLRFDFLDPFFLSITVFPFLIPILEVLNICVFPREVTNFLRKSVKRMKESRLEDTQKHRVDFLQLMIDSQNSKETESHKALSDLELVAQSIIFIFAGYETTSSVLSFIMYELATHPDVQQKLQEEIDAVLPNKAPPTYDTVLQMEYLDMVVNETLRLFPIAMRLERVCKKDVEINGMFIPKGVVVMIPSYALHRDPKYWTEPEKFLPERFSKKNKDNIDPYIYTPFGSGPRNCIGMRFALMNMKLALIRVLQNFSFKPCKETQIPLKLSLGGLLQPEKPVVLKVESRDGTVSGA

FC(F)(F)c1ccc(N(c2cccnc2)C2CCN(c3ccc(C(F)(F)F)cn3)CC2)cc1
Activity (Mus musculus [1]): Non-toxic | Activity (Mus musculus [2]): Non-toxic | Activity (Mus musculus [3]): Non-toxic | Activity (Trypanosoma cruzi [4]): Active | Activity (Trypanosoma cruzi [5]): Active | F (Mus musculus [6]): 95% | half-life [7]: 12.5 h | Vd [8]: 4.4 L/kg | half-life [9]: 8.6 h | clearance [10]: 8.1 mL/min/kg | Activity (Trypanosoma cruzi [11]): Active | solubility kinetic [12]: < 1.6 µg/mL | solubility kinetic [13]: > 100 µg/mL | chromatographic logD [14]: > 5.3 | IC50 (Trypanosoma cruzi [15]): 17 nM

CC[C@@H]([C@H](C)O)n1ncn(-c2ccc(N3CCN(c4ccc(OC[C@@H]5CO[C@@](Cn6cncn6)(c6ccc(F)cc6F)C5)cc4)CC3)cc2)c1=O [POSACONAZOLE]
Activity (Mus musculus [3]): Non-toxic | Activity (Trypanosoma cruzi [4]): Active | Activity (Trypanosoma cruzi [16]): Active | Activity (Trypanosoma cruzi [5]): Active | Activity (Trypanosoma cruzi [11]): Active | IC50 (Trypanosoma cruzi [15]): 1 nM | Activity (Trypanosoma cruzi [17]): Active

O=C(Cn1ccnc1[N+](=O)[O-])NCc1ccccc1
Activity (Trypanosoma cruzi [18]): inactive | Activity (Trypanosoma cruzi [19]): Active

Cc1ncsc1C(=O)N1CCC(NC(c2ccc(C(F)(F)F)cc2)c2cccnc2)CC1 (stereo not given)
Activity (Mus musculus [3]): Non-toxic | Activity (Trypanosoma cruzi [11]): inactive | IC50 (Trypanosoma cruzi [15]): 58 nM

Cc1cc(C(=O)NC2CCN(C(c3ccc(C#N)cc3)c3cccnc3)CC2)n(C)n1 (stereo not given)
Activity (Mus musculus [3]): Non-toxic | Activity (Trypanosoma cruzi [11]): inactive | IC50 (Trypanosoma cruzi [15]): 47 nM

O=C([C@@H](c1ccc(Cl)cc1)c1cccnc1)N1CCN(c2ccc(C(F)(F)F)cc2)CC1
Activity (Mus musculus [1]): Non-toxic | Activity (Mus musculus [2]): Non-toxic | Activity (Mus musculus [3]): Non-toxic | Activity (Trypanosoma cruzi [20]): inactive | Activity (Trypanosoma cruzi [21]): Active | Activity (Trypanosoma cruzi [16]): Active | Activity (Trypanosoma cruzi [22]): Active | Activity (Trypanosoma cruzi [23]): Active | Activity (Trypanosoma cruzi [24]): Active | Activity (Trypanosoma cruzi [25]): Active | F (Mus musculus [6]): 64% | half-life [7]: 8.2 h | Vd [8]: 4.2 L/kg | half-life [9]: 5.9 h | clearance [10]: 7.7 mL/min/kg | solubility kinetic [12]: 1.6 µg/mL (≈ 3.48 µM) | solubility kinetic [13]: > 100 µg/mL | chromatographic logD [14]: 4.5 | IC50 (Cytochrome P450 3A4): 15000 nM

O=C(C(c1ccc(Cl)cc1)c1cccnc1)N1CCN(c2ccc(C(F)(F)F)cc2)CC1 (racemic)
Activity (Mus musculus [1]): Non-toxic | Activity (Mus musculus [2]): Non-toxic | Activity (Mus musculus [3]): Non-toxic | Activity (Trypanosoma cruzi [4]): inactive | Activity (Trypanosoma cruzi [26]): Active | Activity (Trypanosoma cruzi [5]): Active | Activity (Trypanosoma cruzi [11]): Active | solubility kinetic [12]: 1.6 µg/mL (≈ 3.48 µM) | solubility kinetic [13]: > 100 µg/mL | chromatographic logD [14]: 4.5 | IC50 (Cytochrome P450 3A4): 16000 nM | Activity (Trypanosoma cruzi [17]): Active

Fc1cc(Cl)ccc1C(NC1CCN(c2ccc(C(F)(F)F)cc2)CC1)c1cccnc1 (stereo not given)
Activity (Mus musculus [3]): Non-toxic | Activity (Trypanosoma cruzi [11]): Active | IC50 (Trypanosoma cruzi [15]): 11 nM

CC(C)(C)NC(=O)N1CCC(NC(c2ccc(C(F)(F)F)cc2)c2cccnc2)CC1 (stereo not given)
Activity (Mus musculus [3]): Non-toxic | Activity (Trypanosoma cruzi [11]): inactive | concentration at 24 h [27]: 1 nM | concentration at 0.5 h [28]: 3260 nM | IC50 (Trypanosoma cruzi [15]): 61 nM

N#Cc1ccc(C(c2cccnc2)N2CCC(NC(=O)c3ccccc3)CC2)cc1 (stereo not given)
Activity (Mus musculus [3]): Non-toxic | Activity (Trypanosoma cruzi [11]): inactive | IC50 (Trypanosoma cruzi [15]): 24 nM

N#Cc1cccc(N2CCC(NC(c3cccnc3)c3ccc(Cl)cc3F)CC2)c1 (stereo not given)
Activity (Mus musculus [3]): Non-toxic | Activity (Trypanosoma cruzi [11]): inactive | IC50 (Trypanosoma cruzi [15]): 13 nM
